Measurements published in ChEMBL document CHEMBL1138529, “Efficacy, pharmacokinetics, and metabolism of tetrahydroquinoline inhibitors of Plasmodium falciparum protein farnesyltransferase” (Antimicrob Agents Chemother, 2007).
Each block holds one compound with its values, some of them ahead of it.

Columns and labels:
[1] = system: Blood; test: Drug level in bile duct cannulated Sprague-Dawley rat blood at 35 mg/kg, po after 3 hrs; format: ADME, organism-based; parameters: dose 35 mg/kg, route oral; settings: in vivo
Procedure, shortened: (§1)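 Male Sprague-Dawley rats (~350 g), jugular vein and bile duct cannulated, 1 week recovery; three per compound dosed by oral gavage with 35 mg/kg in 3% EtOH-7% Tween 80-90% normal saline plus 80 μCi/kg 14C tracer. Plasma and blood cells sampled over 18 h; radioactivity by liquid scintillation, reported as mean μg base equivalents/g.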

[2] = Drug metabolism in bile duct cannulated Sprague-Dawley rat assessed as radioactive drug recovery in gastrointestinal tract at 35 mg/kg, po after 18 hrs; format: ADME, organism-based; parameters: dose 35 mg/kg, route oral; settings: in vivo
Procedure, shortened: (§2)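 Male bile-duct- and jugular-cannulated Sprague-Dawley rats (~350 g, three per compound) given 35 mg/kg 14C-labelled compound orally (80 μCi/kg) in 3% EtOH-7% Tween 80-90% saline. Urine, feces and bile collected for 18 h, cages washed with methanol-water, animals autopsied; radioactivity per matrix by liquid scintillation counting as mean % of dose.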

[3] = Drug metabolism in bile duct cannulated Sprague-Dawley rat assessed as radioactive drug recovery in carcass at 35 mg/kg, po after 18 hrs; format: ADME, organism-based; parameters: dose 35 mg/kg, route oral; settings: in vivo; procedure, shortened: as §2
[4] = Drug metabolism in bile duct cannulated Sprague-Dawley rat assessed as radioactive drug recovery in urine at 35 mg/kg, po after 18 hrs; format: ADME, organism-based; parameters: dose 35 mg/kg, route oral; settings: in vivo; procedure, shortened: as §2
[5] = Drug metabolism in bile duct cannulated Sprague-Dawley rat assessed as radioactive drug recovery in feces at 35 mg/kg, po after 18 hrs; format: ADME, organism-based; parameters: dose 35 mg/kg, route oral; settings: in vivo; procedure, shortened: as §2
[6] = system: Blood; test: Drug level in bile duct cannulated Sprague-Dawley rat blood at 35 mg/kg, po after 18 hrs; format: ADME, organism-based; parameters: dose 35 mg/kg, route oral; settings: in vivo; procedure, shortened: as §1
[7] = system: Rattus norvegicus; test: Plasma concentration in bile duct cannulated Sprague-Dawley rat at 35 mg/kg, po after 2 hrs; format: ADME, organism-based; parameters: dose 35 mg/kg, route oral; settings: in vivo
Procedure, shortened: (§3)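 Male Sprague-Dawley rats, about 350 g, with jugular and bile-duct cannulae, allowed 1 week recovery; three per compound. Oral gavage 35 mg/kg in 3% EtOH-7% Tween 80-90% saline with 80 μCi/kg 14C tracer. Monitored 18 h. Plasma and blood-cell radioactivity measured by liquid scintillation counting and given as μg base equivalents/g.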

[8] = system: Rattus norvegicus; test: Plasma concentration in bile duct cannulated Sprague-Dawley rat at 35 mg/kg, po after 18 hrs; settings: in vivo
[9] = system: Rattus norvegicus; test: Plasma concentration in bile duct cannulated Sprague-Dawley rat at 35 mg/kg, po after 1 hr; format: ADME, organism-based; parameters: dose 35 mg/kg, route oral; settings: in vivo; procedure, shortened: as §3
[10] = system: Blood; test: Drug level in bile duct cannulated Sprague-Dawley rat blood at 35 mg/kg, po after 1 hr; format: ADME, organism-based; parameters: dose 35 mg/kg, route oral; settings: in vivo; procedure, shortened: as §1
[11] = system: Rattus norvegicus; test: Plasma concentration in bile duct cannulated Sprague-Dawley rat at 35 mg/kg, po after 3 hrs; format: ADME, organism-based; parameters: dose 35 mg/kg, route oral; settings: in vivo; procedure, shortened: as §3
[12] = system: Blood; test: Drug level in bile duct cannulated Sprague-Dawley rat blood at 35 mg/kg, po after 2 hrs; format: ADME, organism-based; parameters: dose 35 mg/kg, route oral; settings: in vivo; procedure, shortened: as §1
[13] = Drug metabolism in bile duct cannulated Sprague-Dawley rat assessed as radioactive drug recovery in bile at 35 mg/kg, po after 18 hrs; format: ADME, organism-based; parameters: dose 35 mg/kg, route oral; settings: in vivo; procedure, shortened: as §2
[14] = system: Rattus norvegicus; test: Plasma concentration in bile duct cannulated Sprague-Dawley rat at 35 mg/kg, po after 4 hrs; format: ADME, organism-based; parameters: dose 35 mg/kg, route oral; settings: in vivo; procedure, shortened: as §3
[15] = system: Rattus norvegicus; test: Plasma concentration in bile duct cannulated Sprague-Dawley rat at 35 mg/kg, po after 6 hrs; format: ADME, organism-based; parameters: dose 35 mg/kg, route oral; settings: in vivo; procedure, shortened: as §3
[16] = system: Rattus norvegicus; test: Plasma concentration in bile duct cannulated Sprague-Dawley rat at 35 mg/kg, po after 0.5 hrs; format: ADME, organism-based; parameters: dose 35 mg/kg, route oral; settings: in vivo; procedure, shortened: as §3
[17] = system: Rattus norvegicus; test: Toxicity in bile duct cannulated Sprague-Dawley rat assessed as incidence of adverse events at 35 mg/kg, po after 18 hrs; format: organism-based; parameters: dose 35 mg/kg, route oral; settings: in vivo; procedure, shortened: as §3
[18] = system: Blood; test: Drug level in bile duct cannulated Sprague-Dawley rat blood at 35 mg/kg, po after 0.5 hrs; format: ADME, organism-based; parameters: dose 35 mg/kg, route oral; settings: in vivo; procedure, shortened: as §1
[19] = system: Blood; test: Drug level in bile duct cannulated Sprague-Dawley rat blood at 35 mg/kg, po after 4 hrs; format: ADME, organism-based; parameters: dose 35 mg/kg, route oral; settings: in vivo; procedure, shortened: as §1
[20] = system: Rattus norvegicus; test: Drug metabolism in bile duct cannulated Sprague-Dawley rat assessed as radioactive drug recovery at 35 mg/kg, po after 18 hrs; format: ADME, organism-based; parameters: dose 35 mg/kg, route oral; settings: in vivo; procedure, shortened: as §2
[21] = system: Blood; test: Drug level in bile duct cannulated Sprague-Dawley rat blood at 35 mg/kg, po after 6 hrs; format: ADME, organism-based; parameters: dose 35 mg/kg, route oral; settings: in vivo; procedure, shortened: as §1
[22] = AUC in Sprague-Dawley rat at 50 mg/kg, po; format: ADME, organism-based; parameters: dose 50 mg/kg, route oral; settings: plasma
Procedure, shortened: (§4)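 Three female BALB/c mice (lines for mice, 8–10 weeks) or three female Sprague-Dawley rats (10–12 weeks) per group; 50 mg/kg oral gavage in 3% EtOH-7% Tween 80-90% normal saline. Plasma sampled at set times (tail bleed in mice, saphenous vein in rats), extracted with acetonitrile plus internal standard, quantified by LC/MS; AUC as mean of three animals.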

[23] = AUC in BALB/c mouse at 50 mg/kg, po; format: ADME, organism-based; parameters: dose 50 mg/kg, route oral; settings: plasma; procedure, shortened: as §4
[24] = system: Rattus norvegicus; test: Toxicity in Sprague-Dawley rat at 50 mg/kg, po; format: organism-based; parameters: dose 50 mg/kg, route oral; settings: in vivo
Procedure, shortened: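 Female Sprague-Dawley rats, 10-12 weeks, three per group. 50 mg/kg oral gavage in 3% EtOH-7% Tween 80-90% normal saline. Saphenous vein plasma sampled over time, and animals observed for adverse reactions.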

[25] = Metabolic stability in mouse liver microsomes; format: ADME, Microsome
Procedure, shortened: (§5)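 Pooled female liver microsomes at 0.5 mg/ml in 0.1 M potassium phosphate pH 7.4, 3 mM MgCl2, 1 mM EDTA, with NADPH regenerating system (1 mM NADP+, 5 mM glucose-6-phosphate, 1 U/ml G6PDH). Preincubated 10 min at 37°C, then compound added to 1 μM final. Time points quenched with 3 volumes acetonitrile plus internal standard; parent quantified by LC/MS; half-life reported.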

[26] = Elimination half life in Sprague-Dawley rat at 50 mg/kg, po; format: ADME, organism-based; parameters: dose 50 mg/kg, route oral; settings: in vivo, read-out: beta t1/2
Procedure, shortened: (§6)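 50 mg/kg by oral gavage in 3% EtOH-7% Tween 80-90% normal saline to groups of three females (BALB/c mice, 8–10 weeks, tail bleed; Sprague-Dawley rats, 10–12 weeks, saphenous vein). Plasma extracted with acetonitrile/internal standard, LC/MS; means of three animals. Oral elimination half-life depends on absorption rate as well as elimination.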

[27] = Cmax in Sprague-Dawley rat at 50 mg/kg, po; format: ADME, organism-based; parameters: dose 50 mg/kg, route oral; settings: in vivo; procedure, shortened: as §6
[28] = Cmax in BALB/c mouse at 50 mg/kg, po; format: ADME, organism-based; parameters: dose 50 mg/kg, route oral; settings: in vivo; procedure, shortened: as §6
[29] = Elimination half life in BALB/c mouse at 50 mg/kg, po; format: ADME, organism-based; parameters: dose 50 mg/kg, route oral; settings: in vivo, read-out: beta t1/2; procedure, shortened: as §6
[30] = Metabolic stability in rat liver microsomes; format: ADME, Microsome; procedure, shortened: as §5
[31] = Permeability from basolateral to apical side in human Caco-2 cells; format: ADME, cell-based; settings: read-out: permeability
Procedure, shortened: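 Caco-2 clone TC7 grown on laminin-coated porous inserts and used 19-21 days after seeding; integrity checked by TEER and [3H]mannitol flux. Monolayers equilibrated 30 min at 37°C in HBSS/5 mM HEPES pH 7.4. Compound at 50 μM final added to basolateral donor side. Apical receiver sampled at 60 min, 37°C with shaking; LC/MS; Papp calculated from 60-min concentrations.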

[32] = system: Mus musculus; test: Toxicity in BALB/c mouse at 50 mg/kg, po; format: organism-based; parameters: dose 50 mg/kg, route oral; settings: in vivo
[33] = Permeability from apical to basolateral side in human Caco-2 cells; format: ADME, cell-based; settings: read-out: permeability
[34] = system: Mus musculus; test: Plasma concentration in BALB/c mouse at 50 mg/kg, po; format: ADME, organism-based; parameters: dose 50 mg/kg, route oral; settings: in vivo
Procedure, shortened: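 Female BALB/c mice, 8-10 weeks, three per group. Single 50 mg/kg oral gavage in 3% EtOH-7% Tween 80-90% normal saline. Plasma collected by tail bleed at set times, frozen at −20°C, acetonitrile-extracted with internal standard, quantified by LC/MS.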

Drug uptake [1]: 0.821 ug base equiv/g
Drug uptake [2]: 18.2%
Drug uptake [3]: 9.7%
Drug uptake [4]: 4.3%
Drug uptake [5]: 26.7%
Drug uptake [6]: 0.344 ug base equiv/g
Cp [7]: 2.14 ug base equiv/g
Cp [8]: 0.34 ug base equiv/g
Cp [9]: 2.01 ug base equiv/g
Drug uptake [10]: 0.909 ug base equiv/g
Cp [11]: 2.2 ug base equiv/g
Drug uptake [12]: 1.03 ug base equiv/g
Drug uptake [13]: 26.2%
Cp [14]: 1.92 ug base equiv/g
Cp [15]: 1.23 ug base equiv/g
Cp [16]: 1.5 ug base equiv/g
Drug uptake [18]: 0.442 ug base equiv/g
Drug uptake [19]: 0.729 ug base equiv/g
Drug uptake [20]: 92.2%
Drug uptake [21]: 0.623 ug base equiv/g
Structure (SMILES): Cn1cncc1CN1CC(N(CC2CCN(C(=O)OC(C)(C)C)CC2)S(=O)(=O)c2ccccn2)Cc2cc([14C]#N)ccc21 (stereo not drawn)
Activity [17]: Non-toxic

AUC [22]: 13.5 µM·h
AUC [23]: 15.7 µM·h
half-life [25]: 98 min
half-life [26]: 106 min
Cmax [27]: 4.1 µM
Cmax [28]: 5 µM
half-life [29]: 88 min
half-life [30]: 165 min
Structure (SMILES): Cn1cnc(S(=O)(=O)N(CC(=O)NC(C)(C)C)C2Cc3cc(-c4ccccc4)ccc3N(Cc3cncn3C)C2)c1 (stereo not drawn)
Activity [24]: Non-toxic

AUC [22]: 5.42 µM·h
AUC [23]: 4.55 µM·h
Papp B→A [31]: 72.5 ×10⁻⁶ cm/s
half-life [25]: 3.4 min
half-life [26]: 26 min
Cmax [27]: 3.4 µM
Papp A→B [33]: 0.7 ×10⁻⁶ cm/s
concentration [34]: 3.9 µM
Cmax [28]: 3.9 µM
half-life [29]: 30 min
half-life [30]: 16 min
Structure (SMILES): Cn1cnc(S(=O)(=O)N(Cc2ccc(C(F)(F)F)o2)C2Cc3cc(C#N)ccc3N(Cc3cncn3C)C2)c1 (stereo not drawn)
Activity [24]: Non-toxic
Activity [32]: Non-toxic
